The record followed here is ChEMBL document CHEMBL4261523, “PAIN-less identification and evaluation of small molecule inhibitors against protein tyrosine phosphatase 1B” (Medchemcomm, 2017).

The source made the active and inactive calls. The rule behind the calls is not given here.

One may read the IC50 as the concentration that inhibits the measured activity by half.

The target of series [1] is T1, Tyrosine-protein phosphatase non-receptor type 1 (Homo sapiens, UniProt P18031).
T1 sequence (P18031 whole entry): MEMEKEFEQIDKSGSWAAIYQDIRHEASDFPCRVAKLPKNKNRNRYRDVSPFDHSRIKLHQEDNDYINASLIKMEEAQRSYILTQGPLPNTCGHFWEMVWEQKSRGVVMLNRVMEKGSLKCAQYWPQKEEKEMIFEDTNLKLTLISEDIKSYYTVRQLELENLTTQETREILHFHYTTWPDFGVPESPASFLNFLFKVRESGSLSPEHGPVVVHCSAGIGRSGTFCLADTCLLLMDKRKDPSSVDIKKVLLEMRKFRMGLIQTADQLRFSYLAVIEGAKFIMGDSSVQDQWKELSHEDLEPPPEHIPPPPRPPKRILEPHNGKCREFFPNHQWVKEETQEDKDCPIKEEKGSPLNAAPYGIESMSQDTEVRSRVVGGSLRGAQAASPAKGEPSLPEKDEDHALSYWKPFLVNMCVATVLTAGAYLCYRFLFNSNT
As to the kind of experiment: (§1) Inhibition of PTP1B (1 to 298 residues) (unknown origin) using DifMUP as substrate preincubated for 30 mins followed by substrate addition and measured after 30 mins by fluorescence assay. The gist of the method: (§2)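 PTP1B catalytic domain (aa 1–298, 5 nM final) preincubated with compound (diluted in DMSO) 30 min at RT in the dark. DifMUP (30 μM final) added, 30 min at RT. Stopped with H2O2 (0.5% final), 30 min RT. Fluorescence read at Ex 360/Em 450 nm. Buffer: 50 mM citrate pH 6.0, 100 mM NaCl, 1 mM EDTA, 0.1 mM DTT, 0.01% Brij35.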

Series [2] is described as follows: Effect on fluorescence read out during PTP1B enzymatic reaction compound treated post enzyme-substrate reaction and susequent H2O2-mediated enzyme deactivation. In a few lines:
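Read-out counter assay. PTP1B (aa 1–298) turned over DifMUP first, then the enzyme was deactivated with H2O2 and compound added. A drop in fluorescence (Ex 360/Em 450 nm) marks interference with the read-out. Concentration–response format.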

The target in series [3] is T2, Tyrosine-protein phosphatase non-receptor type 1 (Homo sapiens) (UniProt P18031).
T2 sequence (whole entry): T1 sequence (P18031 whole entry)
The description is as §1. The gist of the method:
as §2

A short description of series [4]: Intrinsic redox activity of compound after 60 mins in presence of resazurin/DTT. In general terms: Alamar Blue is a resazurin reagent that responds to reducing activity.
The target of series [5] is T1, Tyrosine-protein phosphatase non-receptor type 1. In words: Competitive inhibition of PTP1B (1 to 298 residues) (unknown origin) using 15 uM DifMUP as substrate preincubated for 30 mins followed by substrate addition and measured after 30 mins by fluorescence assay. In a few lines:
(§3)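 PTP1B aa 1–298 (5 nM final) preincubated with compound 30 min at RT in the dark, then DifMUP added, 30 min at RT. Stopped with 0.5% final H2O2, 30 min. Fluorescence read at Ex 360/Em 450 nm. Buffer: citrate pH 6.0, NaCl, EDTA, DTT, Brij35.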

The target is the same in series [6]. In words: Competitive inhibition of PTP1B (1 to 298 residues) (unknown origin) using 30 uM DifMUP as substrate preincubated for 30 mins followed by substrate addition and measured after 30 mins by fluorescence assay. The gist of the method: as §2
Series [7] has the same target. In words: Competitive inhibition of PTP1B (1 to 298 residues) (unknown origin) using 60 uM DifMUP as substrate preincubated for 30 mins followed by substrate addition and measured after 30 mins by fluorescence assay. The gist of the method: as §3
The target in series [8] is T2, Tyrosine-protein phosphatase non-receptor type 1 (Homo sapiens). As to the kind of experiment: Reversible inhibition of PTP1B (1 to 298 residues) (unknown origin) using 10 fold excess DifMUP as substrate preincubated for 30 mins followed by substrate addition and measured after 30 mins by fluorescence assay.
A short description of series [9]: Self-aggregating behavior of compound at 32 to 500 uM by 1D-1H NMR method. Type of series: physicochemical. In a few lines: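 Self-association check by 1D 1H NMR. Dilution series from 500 to 32 μM compound in 5 mM TRIS pH 7.4, 50 mM NaCl, 5% DMSO-d6. Concentration-dependent shifts of aromatic resonances were monitored.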

Take `COc1cc2c(cc1OC)-c1cc3ccc(OC)c(OC)c3c[n+]1CC2` [PALMITINE]: the 50% inhibitory concentration (IC50) in series [1] amounted to 234 µM. The outcome in series [2] was Active.
`CN(C)c1ccc2nc3ccc(=[N+](C)C)cc-3sc2c1`: in [3], the inhibition entry is “Active”.
`Cc1c(C)c2c(c(C)c1OC(=O)CCC(=O)O)CCC(C)(C)O2`: in series [3], the inhibition entry is “inactive”.
`O=C(O)C(=O)Nc1sc2c(c1C(=O)O)CCNC2`: the result in series [2] was inactive.
As for `Cc1c(C)c2c(c(C)c1OC(=O)CCC(=O)O)CC[C@@](C)(CCC[C@H](C)CCC[C@H](C)CCCC(C)C)O2` [(+)-ALPHA-TOCOPHERYL SUCCINATE], the IC50 in [1] came out at 20 µM; in series [5], 25.1 µM; in series [6], 39 µM; in [7], 45.6 µM. Further, the result in series [2] and in [4] was inactive. Moreover, in series [8], the inhibition result is “Active”.
Regarding `Cc1c(C)c2c(c(C)c1O)CC[C@@](C)(CCC[C@H](C)CCC[C@H](C)CCCC(C)C)O2`, in series [3], the inhibition entry was “inactive”.
Take `CC(=O)Oc1c(C)c(C)c2c(c1C)CC[C@@](C)(CCC[C@H](C)CCC[C@H](C)CCCC(C)C)O2`: the inhibition result in series [3] is “inactive”.
In turn, `COc1ccc2cc3[n+](cc2c1OC)CCc1cc2c(cc1-3)OCO2` [BERBERINE] returned an IC50 in series [1] of 67 µM. The outcome in series [2] was Active. Moreover, the outcome in series [9] was Active.
